Measured values: ChEMBL document CHEMBL4689842, “EUbOPEN Chemogenomics Library wave 1” (2021)

System: U2OS
Assay: Multiplex assay against U2OS
Assay type: toxicity, cell-based
Conditions: human
How it was run: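 On a CQ1 microscope at 37°C and 5% CO2, live cells were imaged after compound addition. They had been stained at seeding with Hoechst33342, BioTracker Green Microtubule Cytoskeleton Dye, MitoTracker Red and Annexin V Alexa Fluor 680. CellPathfinder machine-learning gating assigned cells to Hoechst high-intensity objects or normal cells, normal cells to healthy, pyknosed or fragmented nuclei, and pyknosed cells to mitotic or apoptotic. Tubulin, mitochondrial-mass and membrane-permeability phenotypes are per cents of healthy-nucleus cells.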

[1] = 12 h, 1 µM, compound concentration 1 uM, replicate 1
[2] = 12 h, 1 µM, compound concentration 1 uM, replicate 2
[3] = 12 h, 10 µM, compound concentration 10 uM, replicate 1
[4] = 12 h, 10 µM, compound concentration 10 uM, replicate 2
[5] = 24 h, 1 µM, compound concentration 1 uM, replicate 1
[6] = 24 h, 1 µM, compound concentration 1 uM, replicate 2
[7] = 24 h, 10 µM, compound concentration 10 uM, replicate 1
[8] = 24 h, 10 µM, compound concentration 10 uM, replicate 2
[9] = 48 h, 1 µM, compound concentration 1 uM, replicate 1
[10] = 48 h, 1 µM, compound concentration 1 uM, replicate 2
[11] = 48 h, 10 µM, compound concentration 10 uM, replicate 1
[12] = 48 h, 10 µM, compound concentration 10 uM, replicate 2

## Cl.N#Cc1ccc2[nH]cc(CCCCN3CCN(c4ccc5oc(C(N)=O)cc5c4)CC3)c2c1 [VILAZODONE HYDROCHLORIDE]
[1]
  Population Apoptotic (%): 42%
  Population Fragmented Nuclei (%): 17%
  Population Healthy Nuclei (%): 65%
  Population Hoechst High Intensity Objects (%): 9%
  Population Membrane Permeable-Phenotype (%): 4%
  Population Mitochondria Different-Phenotype (%): 28%
  Population Mitotic Cells (%): 57%
  Population Normal (%): 90%
  Population Pyknosed Nuclei (%): 17%
  Population Tubulin-Different-Phenotype (%): 29%
  Total Cell Count: 129
[2]
  Population Apoptotic (%): 27%
  Population Fragmented Nuclei (%): 14%
  Population Healthy Nuclei (%): 70%
  Population Hoechst High Intensity Objects (%): 2%
  Population Membrane Permeable-Phenotype (%): 6%
  Population Mitochondria Different-Phenotype (%): 30%
  Population Mitotic Cells (%): 72%
  Population Normal (%): 97%
  Population Pyknosed Nuclei (%): 15%
  Population Tubulin-Different-Phenotype (%): 18%
  Total Cell Count: 50
[3]
  Population Apoptotic (%): 39%
  Population Fragmented Nuclei (%): 29%
  Population Healthy Nuclei (%): 12%
  Population Hoechst High Intensity Objects (%): 18%
  Population Membrane Permeable-Phenotype (%): 42%
  Population Mitochondria Different-Phenotype (%): 89%
  Population Mitotic Cells (%): 60%
  Population Normal (%): 81%
  Population Pyknosed Nuclei (%): 58%
  Population Tubulin-Different-Phenotype (%): 100%
  Total Cell Count: 120
[4]
  Population Apoptotic (%): 67%
  Population Fragmented Nuclei (%): 20%
  Population Healthy Nuclei (%): 14%
  Population Hoechst High Intensity Objects (%): 10%
  Population Membrane Permeable-Phenotype (%): 38%
  Population Mitochondria Different-Phenotype (%): 46%
  Population Mitotic Cells (%): 32%
  Population Normal (%): 89%
  Population Pyknosed Nuclei (%): 64%
  Population Tubulin-Different-Phenotype (%): 92%
  Total Cell Count: 72
[5]
  Population Apoptotic (%): 56%
  Population Fragmented Nuclei (%): 16%
  Population Healthy Nuclei (%): 71%
  Population Hoechst High Intensity Objects (%): 7%
  Population Membrane Permeable-Phenotype (%): 2%
  Population Mitochondria Different-Phenotype (%): 26%
  Population Mitotic Cells (%): 43%
  Population Normal (%): 92%
  Population Pyknosed Nuclei (%): 12%
  Population Tubulin-Different-Phenotype (%): 21%
  Total Cell Count: 120
[6]
  Population Apoptotic (%): 60%
  Population Fragmented Nuclei (%): 15%
  Population Healthy Nuclei (%): 78%
  Population Hoechst High Intensity Objects (%): 1%
  Population Membrane Permeable-Phenotype (%): 3%
  Population Mitochondria Different-Phenotype (%): 19%
  Population Mitotic Cells (%): 40%
  Population Normal (%): 98%
  Population Pyknosed Nuclei (%): 6%
  Population Tubulin-Different-Phenotype (%): 18%
  Total Cell Count: 54
[7]
  Population Apoptotic (%): 61%
  Population Fragmented Nuclei (%): 26%
  Population Membrane Permeable-Phenotype (%): 53%
  Population Mitochondria Different-Phenotype (%): 86%
  Population Mitotic Cells (%): 38%
  Population Pyknosed Nuclei (%): 64%
  Population Tubulin-Different-Phenotype (%): 93%
  Total Cell Count: 135
[8]
  Population Apoptotic (%): 75%
  Population Fragmented Nuclei (%): 31%
  Population Healthy Nuclei (%): 9%
  Population Hoechst High Intensity Objects (%): 18%
  Population Membrane Permeable-Phenotype (%): 30%
  Population Mitochondria Different-Phenotype (%): 90%
  Population Mitotic Cells (%): 24%
  Population Normal (%): 81%
  Population Pyknosed Nuclei (%): 59%
  Population Tubulin-Different-Phenotype (%): 90%
  Total Cell Count: 79
[9]
  Population Apoptotic (%): 38%
  Population Fragmented Nuclei (%): 10%
  Population Healthy Nuclei (%): 76%
  Population Hoechst High Intensity Objects (%): 6%
  Population Membrane Permeable-Phenotype (%): 8%
  Population Mitochondria Different-Phenotype (%): 10%
  Population Mitotic Cells (%): 61%
  Population Normal (%): 93%
  Population Pyknosed Nuclei (%): 12%
  Population Tubulin-Different-Phenotype (%): 16%
  Total Cell Count: 121
[10]
  Population Apoptotic (%): 40%
  Population Fragmented Nuclei (%): 12%
  Population Healthy Nuclei (%): 82%
  Population Hoechst High Intensity Objects (%): 2%
  Population Membrane Permeable-Phenotype (%): 9%
  Population Mitochondria Different-Phenotype (%): 9%
  Population Mitotic Cells (%): 60%
  Population Normal (%): 97%
  Population Pyknosed Nuclei (%): 4%
  Population Tubulin-Different-Phenotype (%): 11%
  Total Cell Count: 49
[11]
  Population Apoptotic (%): 91%
  Population Fragmented Nuclei (%): 35%
  Population Healthy Nuclei (%): 7%
  Population Hoechst High Intensity Objects (%): 21%
  Population Membrane Permeable-Phenotype (%): 87%
  Population Mitochondria Different-Phenotype (%): 100%
  Population Mitotic Cells (%): 8%
  Population Normal (%): 78%
  Population Pyknosed Nuclei (%): 56%
  Population Tubulin-Different-Phenotype (%): 100%
  Total Cell Count: 174
[12]
  Population Apoptotic (%): 89%
  Population Fragmented Nuclei (%): 25%
  Population Healthy Nuclei (%): 5%
  Population Hoechst High Intensity Objects (%): 25%
  Population Membrane Permeable-Phenotype (%): 75%
  Population Mitotic Cells (%): 10%
  Population Normal (%): 74%
  Population Pyknosed Nuclei (%): 68%
  Total Cell Count: 120
